ChEMBL document CHEMBL1129494, “Structure-based design of lipophilic quinazoline inhibitors of thymidylate synthase” (J Med Chem, 1996)

Assays:
[1] = target: Thymidylate synthase (Escherichia coli) (UniProt C3SWJ7)
L1210 [2] = assay: Inhibition of murine L1210 cell line tissue culture growth; type: functional, cell-based; settings: Mus musculus
In short: (§1)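 Murine L1210 leukemia cells seeded at 1000 cells/well in RPMI-1640 containing 5% fetal calf serum and 0.5% DMSO, exposed to nine 2-fold serial dilutions for 3 days. Growth was read by MTT (4 h), with formazan dissolved in DMSO and measured spectrophotometrically. IC50 comes from semilog concentration plots of the mean of four assessments per dilution versus control growth.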

GC3/MTK- [3] = assay: Inhibitory activity of compound against growth of thymidine kinase-deficient human adenocarcinoma cell line (GC3/M TK-) in tissue culture; type: functional; parameters: concentration or dose not given beside the values
In short: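 MTT colorimetric growth assay in the thymidine kinase-deficient human adenocarcinoma line. Seeded at 10 000 cells/well in RPMI-1640 with 10% fetal calf serum and 0.5% DMSO. Nine 2-fold serial dilutions of compound, 5 day incubation, then 4 h MTT. Formazan dissolved in DMSO and read spectrophotometrically. IC50 taken from semilog plots of the mean of four growth assessments per dilution, relative to control cultures.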

GC3/MTK- [4] = assay: Activity for growth inhibition in tissue culture of thymidine kinase-deficient human adenocarcinoma cell line (GC3/M TK-)value in parenthesis indicates % inhibition; type: functional, cell-based
CCRF-CEM [5] = assay: (§2) Inhibition of CCRF-CEM (human leukemia) cell growth in vitro.; type: functional, cell-based
In short: (§3)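 MTT colorimetric growth assay (modified Mosmann) in CCRF-CEM human leukemia cells seeded at 10 000 cells/well in RPMI-1640 with 5% fetal calf serum and 0.5% DMSO. Nine 2-fold serial dilutions of compound, 5 day incubation, then 4 h MTT and formazan dissolved in DMSO for spectrophotometric reading. IC50 taken from semilog plots of the mean of four growth assessments per dilution relative to control cultures.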

[6] = target: Thymidylate synthase (Escherichia coli) (UniProt C3SWJ7); remark: listed apart in the source
L1210 [7] = assay: Inhibition of L1210 (murine leukemia) cell growth in vitro.; type: functional, Mus musculus; parameters: concentration or dose not given beside the values
In short: as §1

[8] = target: Thymidylate synthase (Homo sapiens) (UniProt P04818)
[9] = target: Thymidylate synthase (Homo sapiens) (UniProt P04818); remark: listed apart in the source
GC3/MTK- [10] = assay: Inhibition of GC3/M TK- (human adenocarcinoma) cell growth in vitro.; type: functional, cell-based
In short: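 Thymidine kinase-deficient human adenocarcinoma GC3/M TK- cells seeded at 10 000 cells/well in RPMI-1640 with 10% fetal calf serum and 0.5% DMSO. Compound given as nine 2-fold serial dilutions over a 5 day incubation, then 4 h MTT and spectrophotometric formazan read after DMSO dissolution. IC50 from semilog plots of the mean of four growth assessments relative to control cultures.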

CCRF-CEM [11] = assay: as §2; type: functional; parameters: concentration or dose not given beside the values
In short: as §3

Thymidylate synthase (Escherichia coli), sequence (C3SWJ7 1-264): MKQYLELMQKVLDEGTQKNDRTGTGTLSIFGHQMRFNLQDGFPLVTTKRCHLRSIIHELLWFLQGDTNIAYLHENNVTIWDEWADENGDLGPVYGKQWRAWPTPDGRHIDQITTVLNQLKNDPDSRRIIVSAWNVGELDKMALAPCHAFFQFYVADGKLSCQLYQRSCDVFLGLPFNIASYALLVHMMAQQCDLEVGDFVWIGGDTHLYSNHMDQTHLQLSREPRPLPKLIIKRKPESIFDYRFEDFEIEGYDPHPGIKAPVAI
Thymidylate synthase (Homo sapiens), sequence (P04818 2-313 limits assumed): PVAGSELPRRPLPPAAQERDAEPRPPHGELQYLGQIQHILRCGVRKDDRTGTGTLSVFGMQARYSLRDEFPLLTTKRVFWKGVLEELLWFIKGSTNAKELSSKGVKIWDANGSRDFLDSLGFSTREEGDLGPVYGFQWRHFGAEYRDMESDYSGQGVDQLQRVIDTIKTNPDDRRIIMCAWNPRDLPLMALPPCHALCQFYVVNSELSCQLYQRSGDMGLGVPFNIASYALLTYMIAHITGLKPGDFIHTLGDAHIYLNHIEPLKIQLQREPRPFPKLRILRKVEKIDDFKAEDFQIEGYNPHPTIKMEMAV

Kis [1] [µM] | IC50 (L1210 [2]) [µM] | IC50 (CCRF-CEM [5]) [µM] | Kii [6] [µM] | Kis [8] [µM] | Kii [9] [µM] | SMILES | Inhibition (GC3/MTK- [3]) [%] | IC50 (GC3/MTK- [4]) [µM] | Inhibition (L1210 [7]) [%] | IC50 (GC3/MTK- [10]) [µM] | Inhibition (CCRF-CEM [11]) [%]
0.1 | > 50 | 48 | 0.28 | 0.063 | 0.071 | C#CCN(Cc1ccc2nc(C)nc(O)c2c1)c1ccc(S(=O)(=O)N2CCNCC2)cc1 | 47 | > 50 | 47 | – | –
0.1 | 20 | > 26 | 0.41 | 0.064 | 0.084 | C#CCN(Cc1ccc2nc(C)nc(O)c2c1)c1ccc(S(N)(=O)=O)cc1 | – | – | – | > 26 | –
2 | > 14.7 | > 14.7 | 17 | 1 | 2.2 | Cc1nc(O)c2cc(CNc3ccc(S(=O)(=O)c4ccccc4)cc3)ccc2n1 | 10 | – | 40 | > 14.7 | 33
> 1 | 2.8 | 3.4 | > 1 | > 1 | > 1 | Cc1nc(O)c2cc(CN(C)c3ccc(Cc4ccccc4)cc3)ccc2n1 | – | > 5 | – | – | –
0.18 | 3.4 | > 4 | 1 | 0.13 | 0.49 | CCN(Cc1ccc2nc(C)nc(O)c2c1)c1ccc(C(=O)C(F)(F)F)cc1 | 10 | – | – | > 4 | 10
0.16 | 1.7 | 4.5 | 0.55 | 0.061 | 0.11 | C#CCN(Cc1ccc2nc(C)nc(O)c2c1)c1ccc([S+]([O-])c2ccccc2)cc1 (configuration not stated) | – | – | – | 3.9 | –
0.094 | 7.7 | > 7.7 | 0.47 | 0.11 | 0.16 | C#CCN(Cc1ccc2nc(C)nc(O)c2c1)c1ccc(C(=O)c2ccccc2)cc1 | – | – | – | 6.2 | 40
0.18 | > 5.6 | > 5.6 | 0.36 | 1.3 | 2.3 | C#CCN(Cc1ccc2nc(C)nc(S)c2c1)c1cccc(C(F)(F)F)c1 | – | > 5.6 | – | – | 30
– | 0.86 | 1.44 | – | – | – | C#CCN(Cc1ccc2nc(C)nc(O)c2c1)c1ccc(S(=O)(=O)c2ccccc2)cc1 | – | – | – | 1.76 | –
0.039 | 3.1 | 4.5 | 0.15 | 0.045 | 0.091 | C#CCN(Cc1ccc2nc(C)nc(O)c2c1)c1ccc(S(=O)(=O)N2CCOCC2)cc1 | – | – | – | 5.2 | –
0.92 | 1.8 | > 5.7 | 3.3 | 0.65 | 0.84 | C#CCN(Cc1ccc2nc(C)nc(O)c2c1)c1cccc(Br)c1 | – | – | – | 5.3 | 20
0.068 | 4.7 | > 4.8 | 0.17 | 0.056 | 0.098 | C#CCN(Cc1ccc2nc(C)nc(O)c2c1)c1ccc([N+](=O)[O-])cc1 | – | – | – | > 4.8 | 8
0.077 | 0.66 | 2.7 | 0.24 | 0.034 | 0.13 | CCN(Cc1ccc2nc(C)nc(O)c2c1)c1ccc(S(=O)(=O)c2ccccc2)cc1 | – | – | – | 2.6 | –
– | 1.57 | – | – | – | – | C#CCN(Cc1ccc2[nH]c(N)nc(=O)c2c1)c1ccc(C(=O)NC(CCC(=O)O)C(=O)O)cc1 (configuration not stated) | – | – | – | 2.13 | –

SMILES | Kis [1] [µM] | IC50 (L1210 [2]) [µM] | IC50 (CCRF-CEM [5]) [µM] | Kii [6] [µM] | Kis [8] [µM] | Kii [9] [µM] | Inhibition (GC3/MTK- [3]) [%] | IC50 (GC3/MTK- [4]) [µM] | Inhibition (L1210 [7]) [%] | IC50 (GC3/MTK- [10]) [µM] | Inhibition (CCRF-CEM [11]) [%]
C#CCN(Cc1ccc2nc(C)nc(O)c2c1)c1ccc([N+](=O)[O-])c(C(F)(F)F)c1 | 0.038 | 5 | 10.5 | 0.073 | 0.074 | 0.15 | – | – | – | – | –
C#CCN(Cc1ccc2nc(C)nc(O)c2c1)c1ccc(C#N)c(C(F)(F)F)c1 | 0.015 | > 2.8 | – | 0.047 | 0.081 | 0.14 | – | – | >15 | – | –
